Columns and labels:
[1] = molecular target: Cannabinoid receptor 1 (Homo sapiens) (UniProt P21554); assay: Negative allosteric modulator activity at CB1 receptor (unknown origin) expressed in HEK293 cell membrane assessed as equilibrium dissociation constant using [3H]-CP55940 as radiolabelled orthosteric agonist incubated for 60 mins by liquid scintillation counting analysis; type: cell membranes; conditions: filed as negative allosteric modulator
Summary of the method: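 HEK293 cells transiently transfected with CB1 (calcium phosphate), harvested at 24 h; membranes from nitrogen cavitation and 100,000 g pellet, kept in TME buffer (pH 7.4) with 7% sucrose. 4 µg membrane incubated 60 min with [3H]CP55940 at about its Kd in TME plus 0.1% fatty acid-free BSA. Nonspecific binding taken with 1 µM unlabeled CP55,940; filtration on GF/C. At least three experiments, each in duplicate.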

[2] = molecular target: Cannabinoid receptor 1 (Homo sapiens) (UniProt P21554); assay: (§1) Negative allosteric modulator activity at CB1 receptor (unknown origin) expressed in HEK293 cell membrane assessed as reduction in CP55,940-induced [35S]GTPgammaS binding incubated for 60 mins by liquid scintillation counting analysis; type: functional, cell membranes; conditions: filed as negative allosteric modulator, dose 3.2-10 µM
[3] = molecular target: Cannabinoid receptor 1 (Homo sapiens) (UniProt P21554); assay: as §1, with “binding by measuring Emax of CP55,940 at 3.2 uM” for “binding”, “analysis (reference value: 68.9 +/-1.7 fmol/mg)” for “analysis”; type: functional, cell membranes; conditions: filed as negative allosteric modulator
[4] = molecular target: Cannabinoid receptor 1 (Homo sapiens) (UniProt P21554); assay: Negative allosteric modulator activity at CB1 receptor (unknown origin) expressed in HEK293 cell membrane assessed as reduction in CP55,940-induced [35S]GTPgammaS binding at 10 uM incubated for 60 mins by liquid scintillation counting analysis; type: functional, cell membranes; conditions: filed as negative allosteric modulator

Cannabinoid receptor 1 (Homo sapiens), sequence (P21554 whole entry): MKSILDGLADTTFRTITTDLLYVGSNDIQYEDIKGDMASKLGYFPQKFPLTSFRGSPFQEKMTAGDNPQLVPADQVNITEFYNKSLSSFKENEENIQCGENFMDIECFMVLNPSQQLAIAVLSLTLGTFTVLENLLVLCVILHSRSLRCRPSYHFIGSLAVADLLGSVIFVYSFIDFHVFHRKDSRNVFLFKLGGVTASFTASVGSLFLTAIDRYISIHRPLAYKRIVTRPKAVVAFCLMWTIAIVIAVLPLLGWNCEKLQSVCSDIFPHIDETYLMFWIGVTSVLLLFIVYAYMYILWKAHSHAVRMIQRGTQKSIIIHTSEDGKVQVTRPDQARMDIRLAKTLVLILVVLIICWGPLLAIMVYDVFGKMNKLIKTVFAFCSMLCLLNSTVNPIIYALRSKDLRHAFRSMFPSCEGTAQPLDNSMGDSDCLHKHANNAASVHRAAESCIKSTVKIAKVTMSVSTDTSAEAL

| SMILES | Kb [1] [µM] | inhibition [2] | Emax [3] [fmol/mg] | inhibition [4] [%] |
| --- | --- | --- | --- | --- |
| CCCCCCc1c(C(=O)NCCc2ccc(C3(C(F)(F)F)N=N3)cc2)[nH]c2ccc(Cl)cc12 | 3.27 |  |  |  |
| [N-]=[N+]=NCc1c(C(=O)NCCc2ccc(N3CCCCC3)cc2)[nH]c2ccc(Cl)cc12 | 0.784 |  |  |  |
| CCc1c(C(=O)NCCc2ccc(C(=O)c3ccccc3)cc2)[nH]c2ccc(Cl)cc12 | 0.254 | Dose-dependent effect | 41.3 | 100 |
| CCCCCc1c(C(=O)NCCc2ccc(C(=O)c3ccccc3)cc2)[nH]c2ccc(Cl)cc12 | 0.559 | Dose-dependent effect | 27 | 100 |
| CN(C)c1ccc(CCNC(=O)c2[nH]c3ccc(Cl)cc3c2CN=[N+]=[N-])cc1 | 0.2 | Dose-dependent effect | 31.1 | 100 |
| [N-]=[N+]=NCc1c(C(=O)NCCc2ccc(C(=O)c3ccccc3)cc2)[nH]c2ccc(Cl)cc12 | 6.31 |  |  |  |
| CCCCCCc1c(C(=O)NCCc2ccc(N=[N+]=[N-])cc2)[nH]c2ccc(Cl)cc12 | 0.314 | Dose-dependent effect | 34.1 | 100 |
